Assay results reported in ChEMBL document CHEMBL4229410, “Facile construction of fused benzimidazole-isoquinolinones that induce cell-cycle arrest and apoptosis in colorectal cancer cells” (Bioorg Med Chem, 2018).

Columns and labels:
HT-29 [1] = experiment: Cell cycle arrest in human HT-29 cells assessed as accumulation at G2-phase at 50 uM after 48 hrs by propidium iodide staining based flow cytometry (reference value: 15.45%); assay type: functional
SW-620 [2] = experiment: Cell cycle arrest in human SW620 cells assessed as accumulation at G1-phase at 75 uM after 48 hrs by propidium iodide staining based flow cytometry (reference value: 40.56%); assay type: functional
HT-29 [3] = experiment: Upregulation of p21 expression in human HT-29 cells after 48 hrs by Western blot analysis; assay type: functional, cell-based
HT-29 [4] = experiment: Induction of apoptosis in human HT-29 cells assessed as necrotic cells at 25 uM after 48 hrs by Annexin-V-FITC/propidium iodide staining based flow cytometry (reference value: 1.6%); assay type: functional
SW-620 [5] = experiment: Induction of apoptosis in human SW620 cells assessed as live cells at 50 uM after 48 hrs by Annexin-V-FITC/propidium iodide staining based flow cytometry (reference value: 97.5%); assay type: functional
SW-620 [6] = experiment: Induction of apoptosis in human SW620 cells assessed as early apoptotic cells at 50 uM after 48 hrs by Annexin-V-FITC/propidium iodide staining based flow cytometry (reference value: 0.4%); assay type: functional
SW-620 [7] = experiment: Induction of apoptosis in human SW620 cells assessed as reduction in BCL2 expression after 48 hrs by Western blot analysis; assay type: functional, cell-based
HT-29 [8] = experiment: Induction of apoptosis in human HT-29 cells assessed as reduction in MCL1 expression after 48 hrs by Western blot analysis; assay type: functional, cell-based
Procedure, shortened: (§1)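 HT29 or SW620 cells were treated at 0, 25, 50 and 75 μM for 48 h and lysed in RIPA with protease and phosphatase inhibitors. Protein was quantified by BCA. 50 μg lysate was run on 8–15% SDS-PAGE and transferred to PVDF. Blocking was 5% BSA/TBST for 2 h; primary antibodies were applied overnight at 4 °C, then HRP secondary 1 h at room temperature.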

HT-29 [9] = experiment: Effect on total mTOR expression in human HT-29 cells up to 75 uM after 48 hrs by Western blot analysis; assay type: ADME, cell-based; details: ht-29, 48 h; procedure, shortened: as §1
[10] = target: Tyrosine-protein kinase receptor UFO (Homo sapiens) (UniProt P30530); experiment: Inhibition of human AXL (R497 to Y821 residues) expressed in bacterial expression system assessed as residual activity at 5 uM by KINOMEscan assay relative to control
[11] = target: Cyclin-dependent kinase 7 (Homo sapiens, UniProt P50613); experiment: Inhibition of full length human CDK7 (M1 to L344 residues) expressed in mammalian expression system assessed as residual activity at 5 uM by KINOMEscan assay relative to control
[12] = target: T1, Casein kinase I isoform gamma-2 (Homo sapiens, UniProt P78368); experiment: Inhibition of full length human CSNK1G2 (M1 to K415 residues) expressed in bacterial expression system assessed as residual activity at 5 uM by KINOMEscan assay relative to control
Target sequence in this assay (P78368 whole entry, looked up, the tested form may be a part, canonical isoform): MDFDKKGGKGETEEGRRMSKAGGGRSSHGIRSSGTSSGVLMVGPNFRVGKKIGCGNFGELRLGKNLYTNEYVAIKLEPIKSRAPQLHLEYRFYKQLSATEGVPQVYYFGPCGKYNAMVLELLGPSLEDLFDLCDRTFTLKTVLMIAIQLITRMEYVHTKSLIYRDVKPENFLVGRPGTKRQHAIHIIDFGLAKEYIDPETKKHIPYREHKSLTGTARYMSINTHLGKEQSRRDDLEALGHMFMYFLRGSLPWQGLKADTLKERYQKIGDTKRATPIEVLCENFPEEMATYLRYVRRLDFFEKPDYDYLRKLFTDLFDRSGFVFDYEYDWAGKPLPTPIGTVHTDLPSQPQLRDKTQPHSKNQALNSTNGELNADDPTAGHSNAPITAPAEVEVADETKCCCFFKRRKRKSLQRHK

[13] = target: MAP kinase-activated protein kinase 2 (Homo sapiens, UniProt P49137); experiment: Inhibition of human MAPKAPK2 (V48 to D345 residues) expressed in bacterial expression system assessed as residual activity at 5 uM by KINOMEscan assay relative to control
[14] = target: Dual specificity mitogen-activated protein kinase kinase 2 (Homo sapiens, UniProt P36507); experiment: Inhibition of full length human MEK2 (M1 to V400 residues) expressed in mammalian expression system assessed as residual activity at 5 uM by KINOMEscan assay relative to control
[15] = target: RAF proto-oncogene serine/threonine-protein kinase (Homo sapiens, UniProt P04049); experiment: Inhibition of human RAF1 (I330 to T640 residues) expressed in bacterial expression system assessed as residual activity at 5 uM by KINOMEscan assay relative to control
[16] = target: Rho-associated protein kinase 2 (Homo sapiens, UniProt O75116); experiment: Inhibition of human ROCK2 (M1 to T431 residues) expressed in mammalian expression system assessed as residual activity at 5 uM by KINOMEscan assay relative to control
[17] = target: Vascular endothelial growth factor receptor 2 (Homo sapiens, UniProt P35968); experiment: Inhibition of human VEGFR2 (R787 to P1253 residues) expressed in mammalian expression system assessed as residual activity at 5 uM by KINOMEscan assay relative to control
[18] = target: Tyrosine-protein kinase ABL1 (Homo sapiens, UniProt P00519, E255K); experiment: Binding affinity to human phosphorylated ABL1 E255K mutant (S229 to K512 residues) expressed in mammalian expression system by KINOMEscan assay
[19] = target: Tyrosine-protein kinase ABL1 (Homo sapiens, UniProt P00519); experiment: Binding affinity to human non-phosphorylated ABL1 (S229 to K512 residues) expressed in mammalian expression system by KINOMEscan assay
[20] = target: Serine/threonine-protein kinase B-raf (Homo sapiens, UniProt P15056, V600E); experiment: Binding affinity to human BRAF (S429 to E741 residues) V600E mutant expressed in mammalian expression system by KINOMEscan assay
[21] = target: Cyclin-dependent kinase 19 (Homo sapiens, UniProt Q9BWU1); experiment: Binding affinity to human CDK11 (M1 to N360 residues) expressed in bacterial expression system by KINOMEscan assay
[22] = target: T1, Casein kinase I isoform gamma-2; experiment: Binding affinity to full length human CSNK1G2 (M1 to K415 residues) expressed in bacterial expression system by KINOMEscan assay
Target sequence in this assay (P78368 whole entry, the tested form may be a part, canonical isoform): as the sequence (P78368 whole entry, looked up, the tested form may be a part, canonical isoform) above

[23] = target: Fibroblast growth factor receptor 2 (Homo sapiens, UniProt P21802); experiment: Binding affinity to partial length human FGFR2 (D457 to E769 residues) expressed in bacterial expression system by KINOMEscan assay
[24] = target: Tyrosine-protein kinase JAK3 (Homo sapiens, UniProt P52333); experiment: Binding affinity to human JAK3 JH1 catalytic domain (I781 to S1124 residues) expressed in mammalian expression system by KINOMEscan assay
[25] = target: Serine/threonine-protein kinase STK11 (Homo sapiens, UniProt Q15831); experiment: Binding affinity to full length human LKB1 (M1 to Q433 residues) expressed in bacterial expression system by KINOMEscan assay
[26] = target: Platelet-derived growth factor receptor alpha (Homo sapiens, UniProt P16234); experiment: Binding affinity to human PDGFRA (V575 to D1002 residues) expressed in mammalian expression system by KINOMEscan assay
[27] = target: Phosphatidylinositol 4-phosphate 3-kinase C2 domain-containing subunit beta (Homo sapiens, UniProt O00750); experiment: Binding affinity to human PIK3C2B (M1 to L1634 residues) expressed in mammalian expression system by KINOMEscan assay
[28] = target: Serine/threonine-protein kinase RIO2 (Homo sapiens, UniProt Q9BVS4); experiment: Binding affinity to human RIOK2 (M1 to D313 residues) expressed in mammalian expression system by KINOMEscan assay
SRSF protein kinase 3 = SRSF protein kinase 3 (Homo sapiens, UniProt Q9UPE1); experiment: Binding affinity to human SRPK3 (P41 to P567 residues) expressed in bacterial expression system by KINOMEscan assay
[29] = target: Serine/threonine-protein kinase ULK2 (Homo sapiens, UniProt Q8IYT8); experiment: Binding affinity to human ULK2 (M1 to S301 residues) expressed in mammalian expression system by KINOMEscan assay

Chain of Platelet-derived growth factor receptor alpha (P16234 whole entry, the tested form may be a part): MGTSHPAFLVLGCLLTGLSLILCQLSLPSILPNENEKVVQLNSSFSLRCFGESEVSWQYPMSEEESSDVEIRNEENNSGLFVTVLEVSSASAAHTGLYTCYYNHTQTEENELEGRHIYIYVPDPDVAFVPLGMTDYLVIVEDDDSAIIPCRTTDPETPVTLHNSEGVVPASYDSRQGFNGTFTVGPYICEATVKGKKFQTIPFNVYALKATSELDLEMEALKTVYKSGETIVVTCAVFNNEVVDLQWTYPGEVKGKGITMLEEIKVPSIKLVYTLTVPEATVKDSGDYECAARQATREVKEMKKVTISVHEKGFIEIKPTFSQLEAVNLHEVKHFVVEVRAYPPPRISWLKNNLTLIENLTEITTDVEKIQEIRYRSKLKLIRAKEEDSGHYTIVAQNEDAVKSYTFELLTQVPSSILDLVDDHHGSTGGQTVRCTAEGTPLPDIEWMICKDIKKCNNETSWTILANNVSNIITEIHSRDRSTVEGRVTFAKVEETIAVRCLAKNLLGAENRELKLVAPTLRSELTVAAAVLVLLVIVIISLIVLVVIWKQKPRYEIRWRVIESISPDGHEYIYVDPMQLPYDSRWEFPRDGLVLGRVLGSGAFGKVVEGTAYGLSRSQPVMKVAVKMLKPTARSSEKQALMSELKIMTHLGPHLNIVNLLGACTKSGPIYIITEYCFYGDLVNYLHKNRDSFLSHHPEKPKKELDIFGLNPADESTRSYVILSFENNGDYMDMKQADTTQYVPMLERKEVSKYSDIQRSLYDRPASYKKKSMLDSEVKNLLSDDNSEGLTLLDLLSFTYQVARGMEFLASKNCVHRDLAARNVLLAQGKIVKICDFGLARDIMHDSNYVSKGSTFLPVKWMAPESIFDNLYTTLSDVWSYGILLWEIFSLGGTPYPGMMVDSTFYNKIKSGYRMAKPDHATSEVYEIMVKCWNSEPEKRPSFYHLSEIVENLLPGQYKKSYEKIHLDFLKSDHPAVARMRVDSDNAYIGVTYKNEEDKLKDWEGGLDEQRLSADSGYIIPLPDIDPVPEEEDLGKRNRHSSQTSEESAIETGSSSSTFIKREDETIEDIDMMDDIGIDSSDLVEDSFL
Chain of MAP kinase-activated protein kinase 2 (P49137 whole entry, looked up, the tested form may be a part): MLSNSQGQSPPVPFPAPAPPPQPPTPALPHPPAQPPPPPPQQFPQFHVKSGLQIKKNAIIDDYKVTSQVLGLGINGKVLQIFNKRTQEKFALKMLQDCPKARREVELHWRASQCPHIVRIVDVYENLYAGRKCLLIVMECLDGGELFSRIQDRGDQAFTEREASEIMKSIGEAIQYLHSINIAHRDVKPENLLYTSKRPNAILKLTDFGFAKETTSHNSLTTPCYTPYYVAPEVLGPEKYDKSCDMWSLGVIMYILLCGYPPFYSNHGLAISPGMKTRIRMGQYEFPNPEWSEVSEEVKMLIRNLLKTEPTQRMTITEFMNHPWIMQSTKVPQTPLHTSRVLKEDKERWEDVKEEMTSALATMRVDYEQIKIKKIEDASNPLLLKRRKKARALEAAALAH
Chain of Tyrosine-protein kinase JAK3 (P52333 whole entry, the tested form may be a part): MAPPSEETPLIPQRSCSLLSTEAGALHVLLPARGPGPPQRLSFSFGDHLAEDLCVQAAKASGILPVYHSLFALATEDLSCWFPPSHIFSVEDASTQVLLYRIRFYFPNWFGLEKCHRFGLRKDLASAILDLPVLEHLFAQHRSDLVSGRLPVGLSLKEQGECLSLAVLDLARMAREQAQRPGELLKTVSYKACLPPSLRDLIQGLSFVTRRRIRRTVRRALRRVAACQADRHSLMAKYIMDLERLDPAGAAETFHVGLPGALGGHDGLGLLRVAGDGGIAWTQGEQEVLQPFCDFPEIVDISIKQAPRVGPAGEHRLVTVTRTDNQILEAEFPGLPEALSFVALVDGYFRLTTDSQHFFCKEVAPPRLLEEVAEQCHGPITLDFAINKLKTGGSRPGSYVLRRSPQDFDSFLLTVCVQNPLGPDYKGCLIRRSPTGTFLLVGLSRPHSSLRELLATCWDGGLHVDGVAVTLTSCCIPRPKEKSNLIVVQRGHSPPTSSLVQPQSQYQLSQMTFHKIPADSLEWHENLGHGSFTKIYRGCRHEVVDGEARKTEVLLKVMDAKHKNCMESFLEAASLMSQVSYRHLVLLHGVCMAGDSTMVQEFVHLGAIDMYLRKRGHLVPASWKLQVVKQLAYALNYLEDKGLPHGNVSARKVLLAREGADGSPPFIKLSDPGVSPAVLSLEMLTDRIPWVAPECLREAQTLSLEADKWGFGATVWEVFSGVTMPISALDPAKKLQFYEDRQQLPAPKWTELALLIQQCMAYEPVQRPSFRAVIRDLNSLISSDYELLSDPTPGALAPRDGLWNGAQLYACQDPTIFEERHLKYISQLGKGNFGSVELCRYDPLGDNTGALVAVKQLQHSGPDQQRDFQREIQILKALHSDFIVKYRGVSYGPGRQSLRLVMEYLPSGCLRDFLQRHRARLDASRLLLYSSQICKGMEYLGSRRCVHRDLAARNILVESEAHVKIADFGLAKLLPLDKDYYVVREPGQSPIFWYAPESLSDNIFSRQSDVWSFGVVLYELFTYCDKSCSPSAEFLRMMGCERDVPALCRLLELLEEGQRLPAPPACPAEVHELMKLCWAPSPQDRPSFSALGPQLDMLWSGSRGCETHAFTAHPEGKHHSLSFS
Chain of Vascular endothelial growth factor receptor 2 (P35968 whole entry, the tested form may be a part): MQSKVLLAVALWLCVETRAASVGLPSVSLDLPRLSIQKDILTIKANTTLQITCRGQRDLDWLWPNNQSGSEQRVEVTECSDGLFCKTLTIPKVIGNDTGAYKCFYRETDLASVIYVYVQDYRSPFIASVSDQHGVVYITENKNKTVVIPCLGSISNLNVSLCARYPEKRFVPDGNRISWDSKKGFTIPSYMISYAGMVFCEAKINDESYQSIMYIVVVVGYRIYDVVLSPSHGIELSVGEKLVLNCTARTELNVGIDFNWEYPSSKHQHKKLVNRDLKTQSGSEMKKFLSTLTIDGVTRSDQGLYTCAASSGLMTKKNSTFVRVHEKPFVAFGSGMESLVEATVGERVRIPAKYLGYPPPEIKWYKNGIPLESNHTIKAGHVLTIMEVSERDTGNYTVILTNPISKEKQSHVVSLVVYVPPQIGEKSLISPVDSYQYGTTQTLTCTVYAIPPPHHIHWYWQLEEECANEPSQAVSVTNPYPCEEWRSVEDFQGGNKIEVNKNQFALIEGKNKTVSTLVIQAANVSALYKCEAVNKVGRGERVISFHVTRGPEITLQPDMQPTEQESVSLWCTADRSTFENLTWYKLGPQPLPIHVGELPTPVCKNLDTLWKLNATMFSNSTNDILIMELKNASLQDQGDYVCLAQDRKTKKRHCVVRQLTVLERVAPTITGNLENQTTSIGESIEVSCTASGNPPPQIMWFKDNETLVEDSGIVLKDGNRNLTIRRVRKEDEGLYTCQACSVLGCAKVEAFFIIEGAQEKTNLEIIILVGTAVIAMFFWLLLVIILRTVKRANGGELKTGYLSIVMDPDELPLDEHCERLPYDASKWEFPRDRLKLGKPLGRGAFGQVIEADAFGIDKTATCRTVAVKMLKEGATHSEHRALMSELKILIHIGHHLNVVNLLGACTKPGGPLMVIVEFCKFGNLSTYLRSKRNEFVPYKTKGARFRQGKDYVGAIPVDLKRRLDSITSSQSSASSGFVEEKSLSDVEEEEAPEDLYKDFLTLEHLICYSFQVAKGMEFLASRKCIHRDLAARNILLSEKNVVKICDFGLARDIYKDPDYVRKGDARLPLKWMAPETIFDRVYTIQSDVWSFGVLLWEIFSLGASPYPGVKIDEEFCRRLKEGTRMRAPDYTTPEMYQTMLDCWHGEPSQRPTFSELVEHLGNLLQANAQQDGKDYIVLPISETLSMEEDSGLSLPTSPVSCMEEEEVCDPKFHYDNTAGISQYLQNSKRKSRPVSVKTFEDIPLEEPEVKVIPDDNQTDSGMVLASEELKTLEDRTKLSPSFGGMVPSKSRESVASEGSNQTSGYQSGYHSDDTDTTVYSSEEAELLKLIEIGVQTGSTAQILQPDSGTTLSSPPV

## CC(C)CN(C(=O)c1cccnc1)c1c2ccccc2c(=O)n2c1[nH]c1ccccc12
HT-29 [1]
  Activity: 18.12%
SW-620 [2]
  Activity: 31.67%
HT-29 [3]
  Activity: Dose-dependent effect
HT-29 [4]
  Activity: 2.7%
SW-620 [5]
  Activity: 81.7%
SW-620 [6]
  Activity: 0.6%
SW-620 [7]
  Activity: Dose-dependent effect
HT-29 [8]
  Activity: Dose-dependent effect
HT-29 [9]
  Activity: Non-Toxic
[10]
  Activity: 100%
[11]
  Activity: 100%
[12]
  Activity: 76%
[13]
  Activity: 100%
[14]
  Activity: 82%
[15]
  Activity: 89%
[16]
  Activity: 80%
[17]
  Activity: 98%
[18]
  Kd: ≥ 5 µM
[19]
  Kd: ≥ 5 µM
[20]
  Kd: ≥ 5 µM
[21]
  Kd: ≥ 5 µM
[22]
  Kd: ≥ 5 µM
[23]
  Kd: ≥ 5 µM
[24]
  Kd: ≥ 5 µM
[25]
  Kd: ≥ 5 µM
[26]
  Kd: ≥ 5 µM
[27]
  Kd: ≥ 5 µM
[28]
  Kd: ≥ 5 µM
SRSF protein kinase 3
  Kd: ≥ 5 µM
[29]
  Kd: ≥ 5 µM
